# Shown are actives, neighbours in structure and some others; about 2.1% of the full set was active somewhere.
# bovine MsrA act: activates bovine MsrA enzyme; activation, % at 10.6 µM; purified bovine MsrA, absorbance read-out; 360,000 tested, 0.3% active; AID 602163; in the data active means activation above about 7.5%;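 further: 0% = vehicle and 100% = reference activator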
# VIM-2 inh: inhibitors of Pseudomonas aeruginosa VIM-2 metallo-beta-lactamase; purified VIM-2, nitrocefin hydrolysis, epi-absorbance fluorescence; inhibition, % at 5.6 µM; 290,000 tested, 0.89% active; AID 1527;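 active means inhibition above the mean of all tested compounds plus 3 SD, cutoff set per screening run, cut at about 7.5% in these data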;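 further: red hydrolysis product quenches plate fluorescence so inhibitors raise well fluorescence; 0% = enzyme with DMSO and 100% = DMSO without enzyme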
# MsrA inhibitor: bovine MsrA inhibition; purified bovine MsrA, absorbance read-out; inhibition, % at 15.5 µM; 360,000 tested, 0.75% active; AID 651718; in the data active means inhibition above about 4.5%;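 further: 0% = vehicle wells with enzyme and 100% = reference inhibitor wells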
# PKA-R2B activ: PKA-R2B complex activation. PKA-R2B holoenzyme dissociation, Cy5-IP20 fluorescence polarization; R2B truncated from residue 108, S112A mutant; 0% DMSO only, 100% 113 µM cGMP. activation, % at 11.4 µM. 340,000 tested, 0.079% active. AID 504700;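 active means activation above a cutoff set at the mean over all compounds plus 3 SD, cut at about 18% in these data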;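 further: higher means more holoenzyme dissociation and a rise in polarization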
# Target sequence (P31323 whole entry, looked up, other chains not shown, the tested form may be a part): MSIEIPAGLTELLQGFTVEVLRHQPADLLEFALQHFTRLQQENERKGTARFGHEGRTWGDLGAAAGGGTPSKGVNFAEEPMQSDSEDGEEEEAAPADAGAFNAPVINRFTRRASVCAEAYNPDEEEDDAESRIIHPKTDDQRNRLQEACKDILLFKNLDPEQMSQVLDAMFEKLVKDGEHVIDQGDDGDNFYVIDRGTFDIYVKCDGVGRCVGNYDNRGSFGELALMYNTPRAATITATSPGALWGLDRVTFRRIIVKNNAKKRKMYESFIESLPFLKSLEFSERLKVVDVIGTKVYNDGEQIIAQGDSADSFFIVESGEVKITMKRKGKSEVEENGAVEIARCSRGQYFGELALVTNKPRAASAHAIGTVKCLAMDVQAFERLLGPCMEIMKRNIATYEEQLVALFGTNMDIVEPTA
# PKA-R1A activ: PKA-R1A complex activation; P00514+P68181; PKA-R1A dissociation, Cy5-IP20 fluorescence polarization; scaled: DMSO 0%, 113 µM cGMP 100%; activation, % at 11.4 µM; 340,000 tested, 0.083% active; AID 504707;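 active means percent activation above the mean of all tested compounds plus 3 SD, cut at about 19% in these data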;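 further: higher means more PKAc released from R1A so a rise in polarization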
# IMP-1 inh-1: inhibitors of Pseudomonas aeruginosa IMP-1 metallo-beta-lactamase; purified IMP-1, nitrocefin hydrolysis, epi-absorbance fluorescence; 290,000 tested, 0.45% active; inhibition, % at 5.6 µM;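 active means inhibition above the mean plus 3 SD of all compounds in the same screening run, cut at about 4.5% in these data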;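 further: 0% = IMP-1 with DMSO and 100% = DMSO wells lacking enzyme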
#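 System: Purified recombinant IMP-1 metallo-beta-lactamase enzyme | Measured by: Fluorescence quenching readout, ex 480/em 530 nm | Replication: Singlicate | Incubation: 15 min preincubation plus 25 min reaction at 25 °C | Evaluation: Percent inhibition from optical density relative to buffer-blank wells | Benchmarks: DMSO with and without IMP-1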
# IMP-1 inh-2: selectivity counter-screen for VIM-2 inhibitors: IMP-1 metallo-beta-lactamase inhibitors; purified IMP-1, nitrocefin hydrolysis, epi-absorbance fluorescence; inhibition, % at 5.6 µM; shares compounds with VIM-2 inh; 1,300 tested, under 10 active; call rule not given here;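 further: 0% = enzyme with vehicle and 100% = vehicle without enzyme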
# VIM-2 FRET inh: counter-screen for VIM-2 inhibitors: epi-absorbance artifacts via FRET; shares compounds with VIM-2 inh; purified VIM-2, CCF2 FRET substrate hydrolysis; inhibition, % at 5.6 µM; 1,300 tested, 23% active; AID 1857;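 active means inhibition above the mean of all tested compounds plus 3 SD, cut at about 19% in these data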;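 further: 0% = VIM-2 plus DMSO and 100% = no enzyme wells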
# TEM-1 counter: blocks E. coli TEM-1 beta-lactamase in VIM-2 selectivity screen | 1,300 tested, 3% active | AID 1866 | shares compounds with VIM-2 inh | inhibition, % at 5.6 µM | Purified TEM-1, nitrocefin hydrolysis, epi-absorbance fluorescence;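 active means inhibition above that campaign's mean inhibition plus 3 SD, cut at about 0.46% in these data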;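 further: 0% = TEM-1 with DMSO and 100% = TEM-1 with 100 µM potassium clavulanate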
# VIM-2 inh conf: confirmation of P. aeruginosa VIM-2 metallo-beta-lactamase inhibitors; shares compounds with VIM-2 inh; purified VIM-2, nitrocefin hydrolysis, epi-absorbance; inhibition, % at 5.6 µM; 1,300 tested, 96% active;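 active means inhibition of the VIM-2 beta-lactamase enzyme above about 11% from the earlier first-round screen, limit read from the data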;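 further: 0% = VIM-2 with DMSO and 100% = buffer wells without enzyme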
# * = called active by the depositor; . = not tested or not shown.
SMILES,bovine MsrA act,VIM-2 inh,MsrA inhibitor,PKA-R2B activ,PKA-R1A activ,IMP-1 inh-1,IMP-1 inh-2,VIM-2 FRET inh,TEM-1 counter,VIM-2 inh conf
C[C@H](CO)N1C[C@H](C)[C@H](CN(C)C(=O)Nc2cccc(F)c2)OCc2cnnn2CCCC1=O,.,.,0.1,.,.,.,.,.,.,.
Cc1ccc2nc(Cl)c3cc(C(=O)NCCCN4CCCC4)sc3c2c1,-1.9,12.8*,-0.9,-2.9,-10.9,-2.1,-2.3,7.4,-5.7,26.8*
COc1ccc(-c2nnc3c4ccccc4c(C)nn23)cc1S(=O)(=O)N1CCN(CCO)CC1,-1.7,27.4*,0.2,2.5,-10.0,-5.6,-2.6,10.9,-9.1,39.7*
CC[n+]1c(/C=C/N(C)c2ccccc2)oc2ccc(Cl)cc21,-5.8,1.4,2.1,5.5,-2.4,-3.7,.,.,.,.
Cc1ccccc1-c1nnc(-c2ccccc2)o1,0.0,0.1,-0.4,-8.8,-7.4,-3.0,.,.,.,.
CCCCC[C@@H](C)N1C[C@@H](COCc2ccccc2)Oc2cc(N3CCC[C@@H]3COC)ccc2S1(=O)=O,0.1,.,-0.1,.,.,.,.,.,.,.
COc1cc(-c2nc3ccc(N4CCN(C)CC4)cc3[nH]2)cc(OC)c1OC,-6.3,12.6*,1.4,-8.2,-0.2,2.3,-3.5,0.0,-7.6,25.9*
Cc1cc(N2CCN(C(=O)OC(C)(C)C)C[C@H]2C)ccc1N1CCN(Cc2ccccc2)[C@@H](C)C1,.,.,-1.7,.,.,.,.,.,.,.
COc1ccc2nc3n(c(=O)c2c1)-c1ncccc1C(=O)NC3CC(C)C (stereo unspecified),-1.3,.,0.5,-3.1,4.8,.,.,.,.,.
COc1ccc(Nc2nc(N3CCN(C)CC3)nc3ccccc23)c(OC)c1,-3.8,15.8*,0.1,9.7,3.7,-1.4,-2.9,-0.1,-6.6,27.9*
O=C1c2ccccc2-c2onc3ccc(N4CCCC4)c1c23,-8.4,13.5*,0.4,-16.4,-20.9,2.3,4.4,4.2,2.9*,24.7*
C[C@@H]1CN([C@@H](C)CO)C(=O)CCCn2nncc2CO[C@H]1CN(C)Cc1cccc(O)c1,-5.3,.,0.7,4.7,-12.0,.,.,.,.,.
CCOc1ccc(/C=C2\SC(=S)N(C(C(=O)O)c3ccccc3)C2=O)cc1OC (stereo unspecified),-1.6,-1.4,0.2,0.3,-1.6,-2.4,.,.,.,.
CCCn1c(C(C)Nc2nc(-c3ccc(C)cc3)cs2)nc2ccccc21 (stereo unspecified),-5.8,-2.5,-0.7,-0.2,-1.2,-2.2,.,.,.,.
Cc1nn2c(NCCCN(C)C)c3c(nc2c1-c1ccccc1)CCCC3,-3.6,44.7*,-1.3,-4.7,-10.3,-0.6,-2.1,0.4,-6.3,53.1*
Cc1ncsc1CCSc1n[nH]c(=O)n1-c1ccccc1,-2.1,1.2,-0.4,1.5,1.9,-0.2,.,.,.,.
CCc1cc(=O)oc2c3c(cc(OCC(=O)NCCCn4ccnc4)c12)OC(C)(C)CC3,4.2,45.7*,1.8,0.5,4.1,-3.8,-2.6,-9.5,-1.8,54.5*
Cc1nn2c(NCCCN(C)C)c3c(nc2c1-c1ccccc1)CCC3,-0.5,13.7*,2.1,5.0,3.9,-2.9,-2.5,-5.4,-7.0,36.9*
CCc1cc2c(cc3c(=O)n(CC(=O)N4CCN(c5ccccn5)CC4)nc(CC)n32)s1,-1.0,-0.6,0.0,0.9,2.1,1.7,.,.,.,.
CCCc1cc(=O)oc2cc(C)cc(OCC(=O)Nc3ccc(CN4CCOCC4)cc3)c12,-0.6,13.7*,0.5,-1.6,-7.8,-0.7,-4.0,-2.0,-7.8,20.3*
CC(Oc1ccc2c(c1)c1ccnc3c4ccccc4c(=O)n2c13)C(=O)NCCN1CCOCC1 (stereo unspecified),-13.4,26.8*,0.6,9.5,6.5,-1.8,-2.4,-7.7,-7.6,36.5*
COc1ccc(-c2n[nH]c(=S)n2-c2ccc3c(c2)OCCO3)cc1,2.1,13.4*,3.3,-1.0,-3.3,-5.2,-2.8,34.2*,-7.5,19.5*
